Source: ChEMBL document CHEMBL5321214, “Targeting the multifaceted neurotoxicity of Alzheimer's disease by tailored functionalisation of the curcumin scaffold” (Eur J Med Chem, 2023)
Activity calls are given as the source filed them. No cut-off for these calls is given here.

Columns and labels:
[1] = Effect on TNF-alpha release in Sprague-Dawley rat microglial cells at 2.5 uM by ELISA; format: toxicity, cell-based; settings: microglia
Summary of the method: (§1)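 Primary cortical rat microglia in DMSO (≤0.1%) or vehicle for 1 h, then 100 ng/mL LPS for 24 h. TNF-α and IL-1β in culture medium by ELISA against standard curves (pg/mL), expressed as % of LPS-stimulated cultures. Mean ± SEM of 3 independent experiments; one-way ANOVA, Holm-Sidak test.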

[2] = Effect on IL-1 beta release in Sprague-Dawley rat microglial cells at 2.5 uM by ELISA; format: toxicity, cell-based; settings: microglia; summary of the method: as §1
[3] = test system: Microglia; test: Antiinflammatory activity against Sprague-Dawley rat microglial cells assessed as inhibition of LPS-induced TNF-alpha production at 1 to 2.5 uM pretreated with compound for 1 hr followed by LPS stimulation for 24 hrs by ELISA; format: functional, cell-based; settings: dose 1-2.5 µM, time 25.0 hrs; summary of the method: as §1
[4] = test system: Microglia; test: Antiinflammatory activity against Sprague-Dawley rat microglial cells assessed as inhibition of LPS-induced IL-1 beta production at 1 to 2.5 uM pretreated with compound for 1 hr followed by LPS stimulation for 24 hrs by ELISA; format: functional, cell-based; settings: dose 1-2.5 µM, time 25.0 hrs; summary of the method: as §1
[5] = test system: Microglia; test: Antiinflammatory activity against Sprague-Dawley rat microglial cells assessed as inhibition of LPS-induced TNF-alpha production at 2.5 uM pretreated with compound for 1 hr followed by LPS stimulation for 24 hrs by ELISA; format: functional, cell-based; settings: time 25.0 hrs; summary of the method: as §1
[6] = test system: Microglia; test: Antiinflammatory activity against Sprague-Dawley rat microglial cells assessed as inhibition of LPS-induced IL-1 beta production at 1 uM pretreated with compound for 1 hr followed by LPS stimulation for 24 hrs by ELISA; format: functional, cell-based; settings: time 25.0 hrs; summary of the method: as §1
[7] = test system: Microglia; test: Antiinflammatory activity against Sprague-Dawley rat microglial cells assessed as downregulation of TNF-alpha mRNA expression at 2.5 uM pretreated with compound for 1 hr followed by LPS stimulation for 6 hrs by real-time PCR analysis; format: functional, cell-based; settings: time 7.0 hrs
Summary of the method: (§2)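 Primary cortical microglia (postnatal day 1 rat pups, shaken off mixed glial cultures, ~97% Iba1-positive). Compound (DMSO ≤0.1%) for 1 h, then 100 ng/mL ultra-pure E. coli LPS for 6 h. QIAzol RNA extraction, SuperScript IV reverse transcription, real-time PCR. Mean ± SEM, n = 3 in triplicate; one-way ANOVA, Holm-Sidak test.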

[8] = test system: Microglia; test: Antiinflammatory activity against Sprague-Dawley rat microglial cells assessed as downregulation of IL-1 beta mRNA expression at 2.5 uM pretreated with compound for 1 hr followed by LPS stimulation for 6 hrs by real-time PCR analysis; format: functional, cell-based; settings: time 7.0 hrs; summary of the method: as §2
[9] = test system: SH-SY5Y; test: Antioxidant activity in human SH-SY5Y cells assessed as reduction in intracellular ROS formation at 2.5 uM incubated for 24 hrs followed by incubation with t-BuOOH for 30 mins by H2DCF-DA staining based fluorescence analysis; format: functional; settings: time 24.5 hrs
Summary of the method: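 SH-SY5Y (2×10^4 cells/well) exposed to 2.5 μM for 24 h, loaded with H2DCF-DA 30 min at room temperature, probe removed, then challenged with 50 μM t-BuOOH 30 min at room temperature. Fluorescence ex 485/em 535 nm, expressed as % ROS increase. Three independent experiments; one-way ANOVA with Dunnett's test.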

[10] = molecular target: Keap1/Nrf2 (Homo sapiens) (UniProt Q16236+Q14145); test: Activation of Keap1/Nrf2 in human SH-SY5Y cells assessed as Nrf2 nuclear translocation by measuring increase in nuclear to cytosolic Nrf2 ratio at 2.5 uM incubated for 3 hrs by western blot analysis; format: cell-based; settings: filed as activator
Summary of the method: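 SH-SY5Y seeded 2×10^6 cells/dish, grown 24 h, then exposed 3 h at 37 °C, 5% CO2. Nuclear and cytosolic fractions immunoblotted for Nrf2, membranes stripped and reprobed for β-actin and lamin B1 as loading references. Mean ± SEM of three independent experiments; one-way ANOVA with Dunnett's test.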

[11] = molecular target: Amyloid-beta precursor protein (Homo sapiens) (UniProt P05067); test: Anti-oligomeric activity against Abeta42 (unknown origin) assessed as depletion of the formation of toxic HMW Abeta42 oligomers at 2.5 uM measured after 2 to 10 days from sample solubilization by capillary electrophoresis assay; settings: time 2-10 day
Summary of the method: (§3)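 Aβ42 stock diluted to 221 μM in 20 mM sodium phosphate pH 7.4 containing compound (ethanol stocks 1.53 mM). Capillary electrophoresis: BGE 80 mM sodium phosphate pH 7.4, 30 mbar × 3 s hydrodynamic injection, +12 kV, 25 °C, 200 nm detection. Oligomers assigned by effective mobility; HMW oligomer peak quantified semiquantitatively as normalised area %.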

[12] = molecular target: Amyloid-beta precursor protein (Homo sapiens) (UniProt P05067); test: Anti-oligomeric activity against Abeta42 (unknown origin) assessed as depletion of the formation of toxic HMW Abeta42 oligomers at 5 uM measured at day 7 from sample solubilization by capillary electrophoresis assay; settings: time 7.0 day; summary of the method: as §3
[13] = molecular target: Amyloid-beta precursor protein (Homo sapiens) (UniProt P05067); test: Anti-oligomeric activity against Abeta42 (unknown origin) assessed as depletion of the formation of toxic HMW Abeta42 oligomers at 1 uM measured at day 7 to 10 from sample solubilization by capillary electrophoresis assay; settings: time 7-10 day; summary of the method: as §3
[14] = Toxicity against Drosophila W1118 assessed as minimum toxic concentration by measuring eclosion rate measured for 72 hrs
[15] = Toxicity against Drosophila W1118 assessed as proportion of eclosed-flies at 1 uM measured after 72 hrs
[16] = Toxicity against Drosophila W1118 assessed as proportion of eclosed-flies at 50 uM measured after 72 hrs
[17] = Toxicity against Drosophila W1118 assessed as proportion of eclosed-flies at 20 uM measured after 72 hrs
[18] = test system: Drosophila; test: Antioxidant activity in Spastin Drosophila (Tubulin/Gal4 RNAi DSpast) neurodegenerative model assessed as decrease in intracelluar ROS level in A2 muscle at 10 uM flies raised in compound-enriched food by DHE staining based fluorescence analysis; format: functional, organism-based
Summary of the method: (§4)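 Spastin-RNAi (Tubulin-Gal4 cross, 28 °C) third-instar larvae raised on compound-enriched food, dissected in HL3, stained 30 min with 30 μM DHE, fixed in 4% PFA, DAPI counterstained. Confocal imaging (DHE 580–630 nm); two 2500 μm² ROIs per muscle or two 1900 μm² ROIs per brain, 10–15 larvae per group; DHE/DAPI ratio.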

[19] = test system: Drosophila; test: Antioxidant activity in Spastin Drosophila (Tubulin/Gal4 RNAi DSpast) neurodegenerative model assessed as decrease in intracelluar ROS level in brain at 10 uM flies raised in compound-enriched food by DHE staining based fluorescence analysis; format: functional, organism-based; summary of the method: as §4
[20] = test system: Drosophila; test: Effect on CAT transcript expression in Spastin Drosophila (Tubulin/Gal4 RNAi DSpast) neurodegenerative model at 10 uM flies raised in compound-enriched food by real-time PCR analysis; format: functional
Summary of the method: (§5)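 Total RNA from 5 third-instar Spastin-RNAi larvae raised on standard or compound-enriched food; Tubulin-Gal4/+ as control line. One-step SYBR RT-qPCR normalised to Rp49 by the 2^−ΔΔCt method. n = 3 experiments; one-way ANOVA, Tukey's test.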

[21] = test system: Drosophila; test: Downregulation of SOD1 transcript expression in Spastin Drosophila (Tubulin/Gal4 RNAi DSpast) neurodegenerative model at 10 uM flies raised in compound-enriched food by real-time PCR analysis; format: functional; summary of the method: as §5

Sequence of Amyloid-beta precursor protein (Homo sapiens) (P05067 whole entry): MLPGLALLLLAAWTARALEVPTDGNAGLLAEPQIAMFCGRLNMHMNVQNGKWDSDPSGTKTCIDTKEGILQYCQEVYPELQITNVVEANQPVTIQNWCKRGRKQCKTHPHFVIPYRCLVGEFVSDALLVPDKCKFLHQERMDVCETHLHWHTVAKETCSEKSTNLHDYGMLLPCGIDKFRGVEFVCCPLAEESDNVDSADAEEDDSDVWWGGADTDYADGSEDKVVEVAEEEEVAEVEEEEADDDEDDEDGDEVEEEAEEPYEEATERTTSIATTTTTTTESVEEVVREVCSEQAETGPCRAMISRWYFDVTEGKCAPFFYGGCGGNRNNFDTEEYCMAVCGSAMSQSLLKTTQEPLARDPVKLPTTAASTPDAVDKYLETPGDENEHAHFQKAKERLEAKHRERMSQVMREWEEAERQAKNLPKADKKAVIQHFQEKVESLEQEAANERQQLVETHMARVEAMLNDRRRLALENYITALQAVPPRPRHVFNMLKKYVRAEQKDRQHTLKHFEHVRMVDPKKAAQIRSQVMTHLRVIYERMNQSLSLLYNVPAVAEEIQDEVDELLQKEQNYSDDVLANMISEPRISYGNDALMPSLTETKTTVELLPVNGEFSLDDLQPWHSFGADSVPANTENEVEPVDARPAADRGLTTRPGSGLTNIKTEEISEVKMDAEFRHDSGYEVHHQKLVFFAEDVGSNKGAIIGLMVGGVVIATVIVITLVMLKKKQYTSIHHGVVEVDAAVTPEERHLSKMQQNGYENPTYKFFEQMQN
Sequence of Keap1/Nrf2 (Homo sapiens) (Q14145 whole entry, looked up): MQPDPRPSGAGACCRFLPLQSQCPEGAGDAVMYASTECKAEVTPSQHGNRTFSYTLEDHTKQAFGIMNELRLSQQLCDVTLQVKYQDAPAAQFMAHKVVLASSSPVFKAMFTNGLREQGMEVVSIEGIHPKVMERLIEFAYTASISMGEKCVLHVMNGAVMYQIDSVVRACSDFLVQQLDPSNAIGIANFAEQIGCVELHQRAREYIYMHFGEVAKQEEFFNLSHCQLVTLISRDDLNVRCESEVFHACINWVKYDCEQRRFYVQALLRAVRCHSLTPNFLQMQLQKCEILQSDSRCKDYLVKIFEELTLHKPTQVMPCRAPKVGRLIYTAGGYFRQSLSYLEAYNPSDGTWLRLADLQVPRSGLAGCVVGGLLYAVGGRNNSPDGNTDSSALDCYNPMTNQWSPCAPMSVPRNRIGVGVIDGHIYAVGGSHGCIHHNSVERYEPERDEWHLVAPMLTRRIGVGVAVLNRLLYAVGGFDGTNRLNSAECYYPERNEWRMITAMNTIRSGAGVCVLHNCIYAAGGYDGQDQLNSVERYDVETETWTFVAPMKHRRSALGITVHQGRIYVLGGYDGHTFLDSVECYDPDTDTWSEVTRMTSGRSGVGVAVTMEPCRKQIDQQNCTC
Sequence of Keap1/Nrf2 (Homo sapiens) (Q16236 whole entry, looked up): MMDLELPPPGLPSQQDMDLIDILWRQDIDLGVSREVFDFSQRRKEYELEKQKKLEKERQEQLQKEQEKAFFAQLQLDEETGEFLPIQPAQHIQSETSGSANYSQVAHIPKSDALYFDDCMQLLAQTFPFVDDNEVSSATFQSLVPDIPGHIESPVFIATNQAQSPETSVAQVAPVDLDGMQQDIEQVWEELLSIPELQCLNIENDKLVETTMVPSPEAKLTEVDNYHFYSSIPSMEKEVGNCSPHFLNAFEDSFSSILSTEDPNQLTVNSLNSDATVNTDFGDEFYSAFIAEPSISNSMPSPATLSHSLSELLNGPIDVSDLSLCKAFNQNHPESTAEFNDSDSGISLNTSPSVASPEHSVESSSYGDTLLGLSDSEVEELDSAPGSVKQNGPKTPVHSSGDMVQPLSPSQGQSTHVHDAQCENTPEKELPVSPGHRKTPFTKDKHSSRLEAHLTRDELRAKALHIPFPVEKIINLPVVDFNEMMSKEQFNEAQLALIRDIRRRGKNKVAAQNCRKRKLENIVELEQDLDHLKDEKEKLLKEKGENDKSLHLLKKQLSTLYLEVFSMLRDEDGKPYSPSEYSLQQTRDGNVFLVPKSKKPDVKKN

With `CCCCn1cc(C/C(C(=O)/C=C/c2ccc(OC)cc2)=C(O)\C=C\c2ccc(OC)cc2)nn1` the Activity [1] was “Non-Toxic”, the Activity [2] was “Non-Toxic” and the Activity [3] was “Active”. For the same molecule, the Activity [4] was “Active”, the Activity [5] was “Active” and the Activity [6] was “Active”. The Activity [7] was “Active”, the Activity [8] was “Active” and the inhibition at 2.5 µM [9] was 18%. The Activity [10] was “Active”, the Activity [11] was “Active” and the Activity [12] was “Active”. For the same molecule, the Activity [13] was “Active”, the MTC [14] was 10 µM and the Activity [15] was 95.238%. For the same molecule, the Activity [16] was 71.309%, the Activity [17] was 88.099% and the Activity [18] was “Active”. The Activity [19] was “Active”, the Activity [20] was “inactive” and the inhibition [21] was “Active”.
